The values that follow come from BindingDB's records for doi:10.1021/jm9708588 (National University of Singapore, 1998).

pKi: −log10 of the molar value.

Sequence of Muscarinic acetylcholine receptor M3 (P08483 whole entry): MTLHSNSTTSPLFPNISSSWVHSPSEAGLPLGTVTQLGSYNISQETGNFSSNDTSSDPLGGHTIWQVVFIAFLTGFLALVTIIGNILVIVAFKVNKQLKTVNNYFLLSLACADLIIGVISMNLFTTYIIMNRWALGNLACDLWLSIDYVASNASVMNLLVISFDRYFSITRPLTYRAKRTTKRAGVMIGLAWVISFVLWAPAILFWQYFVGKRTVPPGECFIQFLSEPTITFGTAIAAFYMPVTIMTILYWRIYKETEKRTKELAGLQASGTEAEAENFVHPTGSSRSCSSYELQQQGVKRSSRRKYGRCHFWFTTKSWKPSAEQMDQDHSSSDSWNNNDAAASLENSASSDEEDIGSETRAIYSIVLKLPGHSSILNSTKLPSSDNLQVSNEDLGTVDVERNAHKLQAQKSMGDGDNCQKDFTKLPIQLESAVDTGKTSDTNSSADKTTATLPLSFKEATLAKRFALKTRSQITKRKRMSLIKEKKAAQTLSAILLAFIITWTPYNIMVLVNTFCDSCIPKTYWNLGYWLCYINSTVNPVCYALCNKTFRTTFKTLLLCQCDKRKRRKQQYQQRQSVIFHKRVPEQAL

One test addresses T1, Muscarinic acetylcholine receptor M1 (Rattus norvegicus, UniProt P08482).
T1 sequence (P08482 whole entry): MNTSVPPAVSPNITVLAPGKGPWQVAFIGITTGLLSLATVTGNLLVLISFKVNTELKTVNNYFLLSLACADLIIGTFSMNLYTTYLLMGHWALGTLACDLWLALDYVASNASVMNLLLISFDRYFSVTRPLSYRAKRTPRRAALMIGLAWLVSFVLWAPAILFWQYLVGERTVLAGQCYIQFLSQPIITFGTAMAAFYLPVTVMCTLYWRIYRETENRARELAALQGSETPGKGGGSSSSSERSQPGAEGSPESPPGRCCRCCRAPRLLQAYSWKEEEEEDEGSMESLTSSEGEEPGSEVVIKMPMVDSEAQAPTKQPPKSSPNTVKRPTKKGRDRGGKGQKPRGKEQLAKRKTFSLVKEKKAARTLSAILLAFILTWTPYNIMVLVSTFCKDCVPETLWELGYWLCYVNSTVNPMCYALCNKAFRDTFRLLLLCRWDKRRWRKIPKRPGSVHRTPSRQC
Kind of test: Binding affinity to Muscarinic acetylcholine receptor M1 by measuring its ability to displace [3H]pirenzepine from rat cerebral cortex.
As a reminder, the pKi is the negative decadic logarithm of the Ki, by convention in mol/L. A low value points to a high Ki. For the molecule `CC#CCCON=C1CC2CCC(C1)N2C`, the pKi was 6.10.

The molecule `CC#CCON=C1CCN(C)CC1` showed a pKi of 5.40.

`CCC#CCON=C1CCN(C)CC1`: the pKi is 5.40.

In turn, `C#CCON=C1CC2CCC(C1)N2C` had a pKi of 5.90.

Regarding `C#CCCON=C1CC2CCC(C1)N2C`, the pKi was 5.80.

The molecule `C#CC(CC)ON=C1CCN(C)CC1` (stereo unspecified) showed a pKi of 5.20.

On to `CN1C2CCC1CC(=NO)C2`, for which the pKi was 3.30.

Regarding `C#CC(CC)ON=C1CC2CCC(C1)N2C` (stereo unspecified), the pKi is 6.50.

As to `CON=C1CC2CCC(C1)N2C`, the pKi is 3.00.

For the molecule `CON=C1CCN(C)CC1`, the negative-log Ki (pKi) was 4.30.

`C#CCCON=C1CCN(C)CC1`: the negative-log Ki (pKi) was 5.80.

For `C#CC(C)ON=C1CC2CCC(C1)N2C` (stereo unspecified), the pKi is 5.00.

`C#CCCCON=C1CCN(C)CC1` gave a pKi of 5.10. This pKi and that of the molecule before are within 0.2 log units of each other.

Consider `C#CCC(C)ON=C1CC2CCC(C1)N2C` (stereo unspecified), for which the pKi was 7.00.

For `CC#CCCON=C1CCN(C)CC1`, the pKi was 5.70.

`CN1CCC(=NO)CC1` showed a pKi of 3.30.

`C#CC(C)ON=C1CCN(C)CC1` (stereo unspecified): the pKi was 5.30.

Molecule `C#CCON=C1CCN(C)CC1` gave a pKi of 4.30.

Molecule `C#CCCCON=C1CC2CCC(C1)N2C` gave a pKi of 6.20.

With `CCC#CCON=C1CC2CCC(C1)N2C`, the pKi was 5.30.

As for `CC#CCON=C1CC2CCC(C1)N2C`, the pKi is 6.30.

`C#CCC(C)ON=C1CCN(C)CC1` (stereo unspecified): the pKi was 5.50.

Turning to `O=C1CCCN1CC#CCN1CCCC1` [1-[4-(2-oxo-pyrrolidin-1-yl)-but-2-ynyl]-pyrrolidinium], the pKi is 6.20.

Consider `C[N+](C)(C)CC#CCOC(=O)Nc1cccc(Cl)c1` [McN-A-343], for which the pKi was 5.30.

The target in another test is Muscarinic acetylcholine receptor M3 (Rattus norvegicus, UniProt P08483). The test is described as follows: Binding affinity to Muscarinic acetylcholine receptor M3 by measuring its ability to displace [3H]N-methylscopolamine binding in rat submandibulary gland. An outline of the steps:
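Rat submandibulary gland membranes prepared in Na+/Mg2+ HEPES buffer pH 7.4. Nonspecific binding defined with 1 μM (±)-QNB. Pellet obtained by centrifugation and counted by scintillation. Triplicate determinations. Ki derived from IC50 by Cheng–Prusoff.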
As to `C[N+](C)(C)CC#CCOC(=O)Nc1cccc(Cl)c1` [McN-A-343], the pKi was 5.60.

Target in the next test: not listed separately
Kind of test: The compound was evaluated for its ability to inhibit [3H]NMS binding to Muscarinic acetylcholine receptor in heart.
Consider `CCC#CCON=C1CC2CCC(C1)N2C`, for which the pKi is 4.20.
